Compounds with a hit are over-represented: about 4.5% of the library has one in this group of screens.
CHO parental Ca: signal in parental CHO cells, OX1R antagonist counter-screen. parental CHO-K1, ATP-induced calcium, Fluo-8 fluorescence. AID 463079. inhibition, % at 5.6 µM. 0.63% of 330,000 active;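 active means inhibition above that plate's mean sample inhibition plus 3 SD, cut at about 26% in these data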;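 further: 0% = ATP-challenged DMSO wells and 100% = DMSO wells without ATP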
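Material – parental CHO cells · Reagent – ATP stimulus · Compound – single nominal dose of 5.6 µM per compound · Detection – Fluo-8 fluorescence · Read-out basis – percent inhibition of calcium signal · Controls – ATP-challenged DMSO wells low, unchallenged DMSO wells high · Repeats – no replicates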
TAAR1 antagonist: human TAAR1 antagonism; CHO RD-HGA16 TAAR1, Fluo-8 calcium fluorescence, antagonist; inhibition, % at 3 µM; 1.5% of 360,000 active; Q96RJ0;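 active means inhibition above a per-plate cutoff, the mean inhibition of test compounds on that plate plus 3 SD, cut at about 49% in these data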;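 further: 0% = DMSO plus EC80 beta-PEA response and 100% = DMSO alone without agonist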
Target sequence (Q96RJ0 whole entry, looked up): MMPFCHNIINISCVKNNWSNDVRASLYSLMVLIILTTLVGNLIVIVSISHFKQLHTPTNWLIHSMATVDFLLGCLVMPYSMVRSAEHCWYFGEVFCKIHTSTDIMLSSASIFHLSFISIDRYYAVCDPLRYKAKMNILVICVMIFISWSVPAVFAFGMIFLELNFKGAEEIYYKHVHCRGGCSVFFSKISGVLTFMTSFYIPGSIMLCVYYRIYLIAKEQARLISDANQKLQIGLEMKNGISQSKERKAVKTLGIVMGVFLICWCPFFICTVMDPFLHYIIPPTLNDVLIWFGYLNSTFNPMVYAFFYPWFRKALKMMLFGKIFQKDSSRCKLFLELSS
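Assay system: RD-HGA16 CHO cells with stable hTAAR1 and Gα16 / Reagent: EC80 β-phenethylamine stimulus / Doses: 3 µM, single point / Timing: dye loading 75 min at 37 °C, then 30 min room temperature / Measured by: Fluo-8 intracellular calcium dye fluorescence, real-time kinetic reads / Controls: vehicle wells and EC80 agonist wells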
OX1R antag-1: blocks the human orexin 1 receptor | OX1R-expressing cells, FRET antagonist read-out | O43613 | inhibition, % at 6.6 µM | AID 485270 | 1.8% of 330,000 active; in the data active means inhibition mostly above about 38%, no sharp cut-off; inactive means mostly below about 40%;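 further: 0% = agonist challenge alone and 100% = reference antagonist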
OX1R antag-2: antagonists of human orexin 1 receptor; CHO/OX1R cells, Fluo-8 calcium fluorescence, orexin A; inhibition, % at 5 µM; 0.43% of 330,000 active; AID 434989;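 active means inhibition above its plate's threshold, mean inhibition of all tested compounds on the plate plus 3 SD, cut at about 37% in these data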;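 further: 0% = orexin A challenge wells and 100% = SB-334867-A antagonist wells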
GPR7 antagonist: human neuropeptides B/W receptor 1 antagonism; inhibition, % at 4.4 µM; 1.1% of 290,000 active; GPR7-expressing cells, fluorescence antagonist assay; P48145; in the data active means inhibition above about 16%, passing the limit was not always enough;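 further: cells stimulated with the agonist NPW; 0% = agonist with vehicle and 100% = vehicle without agonist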
Target sequence (P48145 whole entry, looked up): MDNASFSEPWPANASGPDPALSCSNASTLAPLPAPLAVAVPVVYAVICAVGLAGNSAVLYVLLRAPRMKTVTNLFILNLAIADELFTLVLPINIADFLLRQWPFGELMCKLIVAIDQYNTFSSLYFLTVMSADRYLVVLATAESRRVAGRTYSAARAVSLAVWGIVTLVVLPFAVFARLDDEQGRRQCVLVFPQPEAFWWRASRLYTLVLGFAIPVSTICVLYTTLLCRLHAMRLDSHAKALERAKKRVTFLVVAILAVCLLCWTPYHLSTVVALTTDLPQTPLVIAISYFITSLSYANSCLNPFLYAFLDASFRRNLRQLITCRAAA
TAAR1 ag: human TAAR1 agonism. CHO RD-HGA16 TAAR1, Fluo-8 calcium fluorescence; vehicle wells 0%, saturating PEA agonist 100%. 0.99% of 360,000 active. AID 624467. activation, % at 3 µM. Q96RJ0;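 active means activation above the mean activation of all test compounds in the run plus 3 SD, cut at about 38% in these data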
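Signal – calcium-sensitive Fluo-8 signal, excitation 470-495, emission 515-575 nm · System – RD-HGA16 (CHO) cells co-expressing Gα16 and hTAAR1 · Incubation – 17-24 h seeding, 75 min 37 °C dye, 30 min RT · Compound dosing – 3 µM single concentration · Repeats – no replicates (n 1)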
TAAR1 ag conf: human TAAR1 agonism, confirmed; shares compounds with TAAR1 ag; CHO RD-HGA16 TAAR1, Fluo-8 calcium fluorescence; scaled: DMSO 0%, maximal phenethylamine 100%; activation, % at 3 µM; 82% of 2,400 active; AID 651783;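 active means activation above a cutoff set at the run's mean compound activation plus 3 SD, cut at about 39% in these data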
Ga16 ag counter: counter-screen for TAAR1 agonists: nonselective agonists in parental cells; shares compounds with TAAR1 ag; CHO-Ga16 parental, Fluo-8 calcium fluorescence; normalized to maximal ATP response, DMSO zero; activation, % at 3 µM; 50% of 2,400 active; AID 651787;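 active means activation above the run cutoff, the mean activation over all tested wells plus 3 SD, cut at about 12% in these data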;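 further: 0% = DMSO wells and 100% = maximal ATP response on the peak over basal ratio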
TAAR1 desens: TAAR1 response desensitization, agonist counter-screen | CHO RD-HGA16 hTAAR1, Fluo-8 calcium, beta-PEA response inhibition | 46% of 2,400 active | inhibition, % at 3 µM | AID 651951 | shares compounds with TAAR1 ag;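 active means inhibition above the run cutoff, the mean inhibition of all test compounds plus 3 SD, cut at about 49% in these data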;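 further: beta-PEA stimulus applied at its EC80; loss of beta-PEA calcium signal after compound pretreatment read as receptor desensitization; 0% = DMSO with beta-PEA at EC80 and 100% = DMSO alone without agonist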
Ga16 antag count: nonselective Ga16 antagonism, counter-screen | shares compounds with TAAR1 ag | CHO-Ga16 ATP-induced calcium, Fluo-8 fluorescence | inhibition, % at 3 µM | 39% of 2,400 active;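 active means inhibition above the plate's mean compound inhibition plus 3 SD, computed per plate, cut at about 22% in these data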;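 further: 0% = EC80 ATP with DMSO and 100% = DMSO wells without ATP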
* marks the source's active call; other numbers are inactive results; x = no result shown.

SMILES	CHO parental Ca	TAAR1 antagonist	OX1R antag-1	OX1R antag-2	GPR7 antagonist	TAAR1 ag	TAAR1 ag conf	Ga16 ag counter	TAAR1 desens	Ga16 antag count
O=C(Nc1ccccc1N1CCOCC1)c1ccc(Br)o1	-16.2	10.1	14.7	-22.2	-13.5	11.6	x	x	x	x
CCCc1cc(=O)n2[nH]c(C)nc2n1	1.2	1.8	-0.9	-0.5	1.2	7.7	x	x	x	x
Cc1ccc(-n2c(SCC(=O)Nc3cccc(S(=O)(=O)NC4=NCCCCC4)c3)nc3ccccc3c2=O)cc1C	-13.1	-13.3	11.2	-2.6	-4.5	2.1	x	x	x	x
NC(CO)c1csc(Nc2ccc(C(F)(F)F)cn2)n1 (stereo not drawn)	x	2.4	x	x	x	0.3	x	x	x	x
CCc1ccc(Nc2cc(=O)n(C3CCCCC3)c(=O)[nH]2)cc1	-7.6	43.8	-2.3	7.6	-1.9	79.3*	107.6*	49.9*	80.9*	31.8*
O=C(CCCc1ccccc1)Nc1cccc2c1CCCC2	-4.3	70.6*	17.4	-17.7	11.4	54.6*	5.7	5.3	9.4	17.6
O=C(/C=C/[C@H]1O[C@@H](n2ccc(=O)[nH]c2=O)[C@H](O)[C@@H]1O)NCCN1CCCC1	x	1.6	x	x	x	0.8	x	x	x	x
Cc1ccc(OCC(=O)NNC(=S)NC(=O)C2CC2)c(C)c1	x	14.2	x	x	-10.5	48.9*	48.0*	49.6*	36.2	39.3*
CCOc1cccc(-c2c(C(=O)N/N=C/c3ccoc3)nnn2-c2nonc2N)c1	-0.6	-2.6	9.0	-2.9	-7.0	83.3*	73.1*	32.3*	7.1	9.2
CC1=CC2=NC(=O)/C(=C\c3cc(C)n(-c4ccc(F)cc4)c3C)C(=N)N2O1	-7.9	87.4*	15.3	-28.3	-6.8	42.8*	5.2	7.9	50.1*	37.7*
CC1=C(C(=O)N2CCCCCC2)CC(CC(=O)NCC2CCCCC2)C(=O)N1CCCN1CCCC1=O (stereo not drawn)	x	-22.9	x	x	x	0.8	x	x	x	x
COCc1[nH]nc2c1C(c1ccccc1)NC2=O (stereo not drawn)	x	-28.7	x	x	x	1.3	x	x	x	x
COc1ccc(N2C(=O)c3cccc4cccc(c34)C2=O)cc1	-5.1	-9.9	13.1	-11.2	-8.2	1.1	x	x	x	x
COC(=O)C1=C(C)N(C)C(=NCc2ccc3c(c2)OCO3)NC1c1ccc(C(F)(F)F)cc1 (stereo not drawn)	x	7.1	x	x	x	15.3	x	x	x	x
CCN1CCN(S(=O)(=O)c2ccc(-c3cc(C)no3)s2)CC1	-2.7	-5.1	7.6	-14.0	-2.1	0.4	x	x	x	x
CC(C)c1ccc(/C=N/NC(=O)c2nnn(-c3nonc3N)c2CN2CCOCC2)cc1	-4.1	8.4	0.1	-5.0	-10.8	60.5*	89.7*	54.1*	16.3	14.4
Cc1ccccc1-n1nnnc1SCC(=O)c1c(N)n(C)c(=O)n(C)c1=O	-11.1	10.8	14.2	0.6	-16.1	92.5*	130.3*	86.6*	41.5	13.7
CC1=NOC(=O)/C1=C\c1ccc(-c2ccccc2Br)o1	x	75.3*	x	x	13.3	45.8*	31.7	28.6*	56.0*	65.1*
COc1ccc(/C=N/NC(=O)c2nnn(-c3nonc3N)c2-c2cccc(OC)c2)cc1	-16.9	74.8*	28.5	-7.7	-12.7	149.3*	120.9*	86.5*	72.0*	32.2*
O=C(Nc1cccnc1)c1cc(Br)c(Br)s1	-1.3	48.4	32.2	-22.7	x	91.3*	74.9*	59.3*	50.3*	23.0*
S=c1[nH]nc(-c2ccncc2)n1Cc1ccccc1	-10.7	-25.4	0.8	4.3	-0.4	2.4	x	x	x	x
COCCn1nnnc1CN(CCc1ccccc1)Cc1cc2cc(OC)ccc2[nH]c1=O	-3.6	38.9	19.8	-13.6	2.3	82.6*	79.4*	8.5	47.8	12.7
CCC(=O)Nc1ccc(NC(=O)CSc2nnnn2-c2ccc3c(c2)OCCO3)cc1	4.1	-2.9	1.8	-4.2	-19.6	7.9	x	x	x	x
CC(C)CCN1C(Nc2ccccc2)=NC[C@@H]1Cc1ccccc1	-22.2	2.3	22.2	-13.5	19.1	7.7	x	x	x	x
Cc1ccnc(N/C=C(\C#N)c2nc(-c3cccc(Br)c3)cs2)c1	20.5	67.8*	-0.7	12.6	-3.0	123.6*	77.2*	85.7*	67.7*	62.7*
SMILES	CHO parental Ca	TAAR1 antagonist	OX1R antag-1	OX1R antag-2	GPR7 antagonist	TAAR1 ag	TAAR1 ag conf	Ga16 ag counter	TAAR1 desens	Ga16 antag count
O=C(C1=C[C@@H](c2coc3ccccc3c2=O)C[C@@H](OCc2ccc(CO)cc2)O1)N1CCN(Cc2ccc3c(c2)OCO3)CC1	-26.7	36.7	11.1	-17.0	-9.9	12.1	x	x	x	x
CS(=O)(=O)N1CCN(c2ccccc2NC(=S)NC(=O)c2cccs2)CC1	-23.4	47.3	-4.2	-9.0	-9.5	15.5	x	x	x	x
Cc1ccc(S(=O)(=O)n2nc(OC(=O)c3ccccc3F)cc2N)cc1	2.1	17.3	1.1	-12.2	1.4	64.9*	73.4*	45.8*	29.6	10.5
CCc1ccc(N=C2NC(=O)/C(=C/c3cc(OC)c(O)c(OC)c3)S2)cc1	x	17.3	x	x	-15.4	3.5	x	x	x	x
CCN(CC)c1ccc2cc(-c3nc(-c4ccc(OC)cc4)cs3)c(=O)oc2c1	97.5*	104.8*	26.1	106.1*	13.4	450.5*	355.2*	606.4*	88.8*	96.3*
O=C(c1cc(-c2ccncc2)nc2ccccc12)N1CCN(c2ncccn2)CC1	-15.3	39.4	12.7	-22.2	x	15.7	x	x	x	x
O=C(O)c1ccc(N/N=C/c2ccc(-c3ccccc3Cl)o2)cc1	4.8	36.9	-7.4	-19.1	-13.6	97.1*	56.4*	39.1*	29.8	20.1
CC1Nc2ncnc(N3CCc4ccccc4C3)c2N(Cc2ccc(Br)cc2)C1=O (stereo not drawn)	-19.9	32.3	19.4	-23.1	x	83.0*	32.8	2.0	4.4	13.4
CCOC(=O)c1ccc(NC(=O)Cn2ncc(Cl)c(Cl)c2=O)cc1	11.1	14.1	7.4	16.8	8.7	0.1	x	x	x	x
CC1(c2ccc(Cl)cc2)NC(=O)N(CC(=O)Nc2ccc3c(c2)OCO3)C1=O (stereo not drawn)	x	35.8	x	x	x	58.9*	76.5*	23.7*	54.2*	24.0*
O=C(Cc1ccccc1)Nc1ccccc1N1CCN(c2ccccc2)CC1	-33.0	16.3	13.4	-32.1	-0.1	5.2	x	x	x	x
